Source: PubChem BioAssay
Calls of active or inactive are those of the source.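 How the source made its calls, unless noted: active means viability loss from added drug above about 55%, and viability with drug at most 40%, in both replicates (limit read from the data, passing the limit was not always enough); inconclusive means both conditions met in only one replicate; inactive means neither replicate meets both conditions.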

What was measured:
[1] = Her2 expression decrease, cell viability multiplex – SKBR3 breast tumor cells, AlphaScreen, ATP viability, primary screen (AID 461;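 active means Her2 level under about 52% in both replicate screens, with viability over 70% of control, limit read from the data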;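 on Her2 level: lower value means less Her2 protein in the cells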;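 on viability: percent of carrier control wells set as 100% viability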); conditions: SKBR3 Her2 protein level, 18-24 h, measured here: SKBR3 viability, ATP luminescence, at 10 µM
[2] = target: Receptor tyrosine-protein kinase erbB-2 (Homo sapiens) (UniProt P04626); experiment: as above; conditions: 18-24 h, at 10 µM, stronger effect = lower value
Chain of Receptor tyrosine-protein kinase erbB-2 (Homo sapiens) (P04626 whole entry, looked up): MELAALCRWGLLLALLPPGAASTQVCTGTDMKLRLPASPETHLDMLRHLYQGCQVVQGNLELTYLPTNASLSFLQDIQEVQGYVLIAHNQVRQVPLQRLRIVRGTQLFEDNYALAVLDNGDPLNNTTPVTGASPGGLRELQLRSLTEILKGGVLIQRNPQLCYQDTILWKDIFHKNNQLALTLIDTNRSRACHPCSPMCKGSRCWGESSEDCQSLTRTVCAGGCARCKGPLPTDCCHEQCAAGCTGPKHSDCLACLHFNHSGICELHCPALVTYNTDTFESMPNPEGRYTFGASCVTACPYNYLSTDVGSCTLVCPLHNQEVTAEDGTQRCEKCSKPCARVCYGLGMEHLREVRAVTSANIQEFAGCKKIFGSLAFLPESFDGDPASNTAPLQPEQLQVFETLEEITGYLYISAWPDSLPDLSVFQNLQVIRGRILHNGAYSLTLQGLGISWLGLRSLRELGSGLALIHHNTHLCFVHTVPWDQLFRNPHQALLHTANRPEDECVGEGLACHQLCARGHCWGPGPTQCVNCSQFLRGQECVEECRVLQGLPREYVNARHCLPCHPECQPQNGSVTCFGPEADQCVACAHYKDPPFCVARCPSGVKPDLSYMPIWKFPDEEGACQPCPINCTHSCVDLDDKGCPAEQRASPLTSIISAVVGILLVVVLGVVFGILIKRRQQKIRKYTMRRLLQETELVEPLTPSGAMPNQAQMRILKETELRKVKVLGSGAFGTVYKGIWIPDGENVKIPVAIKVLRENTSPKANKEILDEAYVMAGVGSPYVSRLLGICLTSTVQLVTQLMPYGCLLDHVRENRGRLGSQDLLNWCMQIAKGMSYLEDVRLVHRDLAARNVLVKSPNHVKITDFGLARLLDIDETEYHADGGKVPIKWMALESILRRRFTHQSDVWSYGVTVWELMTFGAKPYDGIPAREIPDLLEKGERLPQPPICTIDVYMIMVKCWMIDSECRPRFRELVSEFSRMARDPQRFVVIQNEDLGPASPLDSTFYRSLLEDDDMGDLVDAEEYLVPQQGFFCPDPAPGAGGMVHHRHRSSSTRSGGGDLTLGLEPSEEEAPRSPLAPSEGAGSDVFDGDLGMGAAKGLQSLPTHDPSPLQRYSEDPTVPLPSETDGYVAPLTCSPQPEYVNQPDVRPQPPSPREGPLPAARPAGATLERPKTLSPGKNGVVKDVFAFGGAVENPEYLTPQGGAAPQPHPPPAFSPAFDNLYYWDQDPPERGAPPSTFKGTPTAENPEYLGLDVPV

[3] = reduced viability of SK-BR-3 breast cancer cells – cell-based, 24 h, human, pilot screen (AID 572;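 active means viability at or below 10% of carrier control in both of two separate runs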;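 further: compound exposure lasted between 18 and 24 h rather than exactly 24 h; 100% = carrier-treated control wells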); conditions: SK-BR-3 viability, CellTiter-Glo luminescence, at 10 µM, stronger effect = lower value
[4] = HUVEC growth inhibition – cell-based, human, primary screen (AID 575;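 active means viability at or below 30% in both replicate assays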;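 further: 100% = median of untreated cell wells with 0.1% DMSO on each plate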); conditions: HUVEC proliferation, CellTiter-Glo luminescence, 72 h; at 10 µM; stronger effect = lower value
In short: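 Assay system: Primary human umbilical vein endothelial cells | Quantity: 1250 cells per well | Medium: Supplemented EBM, 2% fetal bovine serum | Detection: CellTiter-Glo luminescence measuring cellular ATP | Read-out: % viability vs DMSO wells | Plate: Collagen-coated 384-well format | Times: 72 h exposure, 37 °C, 5% CO2, 30 min RT equilibration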

[5] = H69AR cell proliferation blockers – human, duplicate replicates, primary screen (AID 580;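 active means viability at or under a set limit in both replicates, limit being median viability minus 3 SD, cut at about 48% in these data, passing the limit was not always enough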;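 further: 100% = mean luminescence of untreated wells and 0% = no signal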); conditions: H69AR lung tumor cells viability, ATP luminescence, 72 h; at 10 µM; stronger effect = lower value
[6] = MRP1 drug-resistance reversers in H69AR cells – cell-based, doxorubicin co-treatment, pilot screen (AID 601); conditions: CellTiter-Glo, 72 h, at 10 µM; for differential viability (reversal): stronger effect = higher value
[7] = yeast transport mutant growth inhibition pilot in 384-well plates, post-Golgi transport modulator project (AID 636; in the data active means inhibition above about 31%); conditions: absorbance 615 nm, about 18 h, stronger effect = higher value
[8] = growth suppression of yeast trafficking mutant, preliminary HTS, modulators of trafficking downstream of Golgi apparatus project, 1536-format plate, OD 615 nm (AID 637; in the data active means inhibition above about 30%); conditions: yeast transport mutant growth, absorbance 615 nm, 18 h; stronger effect = higher value
[9] = H69AR cells + 2 uM doxorubicin, measured here: viability with 2 uM doxorubicin, stronger effect = lower value
[10] = H69AR cells, compound alone cytotoxicity

Row | Compound | viability [1] | Her2 level [2] | viability [3] | viability [4] | viability [5] | differential viability (reversal) ([6]; H69AR cells + 2 uM doxorubicin) | viability [6, 9] | viability [6, 10] | inhibition [7] | inhibition [8]
1 | Cc1c(C(=O)O)oc2ccc(S(=O)(=O)NCCC3=CCCCC3)cc12 | 100% | 98.5% (inactive) | 100% (inactive) | 95.9% (inactive) | 101% (inactive) | 6.48% (inactive) | 94.3% | 101% | -3.16% (inactive) | -9.52% (inactive)
2 | NC(=O)CCS(=O)(=O)CCN1CCCCC1 | 93.5% | 86% (inactive) | 93.5% (inactive) | 102% (inactive) | 93.2% (inactive) | -0.51% (inactive) | 93.7% | 93.2% | -0.13% (inactive) | -2.95% (inactive)
3 | Cc1nc(NCCNC(=O)c2ccco2)c2c(C)c(C)sc2n1 | 87.5% | 81% (inactive) | 87.5% (inactive) | 97.9% (inactive) | 86.5% (inactive) | 2.2% (inactive) | 84.3% | 86.5% | -4.08% (inactive) | 0.91% (inactive)
4 | COc1ccccc1OCc1ccc(C(=O)NC(C)(C)C)o1 | 83% | 102% (inactive) | 83% (inactive) | 94.2% (inactive) | 95.4% (inactive) | 14.6% (inactive) | 80.9% | 95.4% | 1.71% (inactive) | -5.82% (inactive)
5 | CN1CCCC(OC(=O)COc2ccc(Br)cc2)C1 (stereo not given) | 93.5% | 108% (inactive) | 93.5% (inactive) | 91.4% (inactive) | 89.7% (inactive) | -2.85% (inactive) | 92.5% | 89.7% | -0.8% (inactive) | -1.48% (inactive)
6 | O=C(c1ccccc1Cl)N1CCc2ccccc2C1 | 97% | 75% (inactive) | 97% (inactive) | 97.1% (inactive) | 83% (inactive) | 1.55% (inactive) | 81.5% | 83% | -8.49% (inactive) | -5.4% (inactive)
7 | CCC1C(=O)n2nc(-c3ccccc3)cc2N=C1C (stereo not given) | 106% | 66.5% (inactive) | 106% (inactive) | 86.9% (inactive) | 99% (inactive) | 8.73% (inactive) | 90.2% | 99% | -0.39% (inactive) | -3.17% (inactive)
8 | O=C(C1CCN(S(=O)(=O)Cc2ccccc2)CC1)N1CCN(c2ncccn2)CC1 | 83% | 108% (inactive) | 83% (inactive) | 115% (inactive) | 112% (inactive) | 22.3% (inactive) | 90% | 112% | -0.39% (inactive) | -2.36% (inactive)
9 | COC(=O)c1cc(Br)c(=O)n(-c2ccc(OC)cc2)c1 | 96.5% | 93.5% (inactive) | 96.5% (inactive) | 100% (inactive) | 94.5% (inactive) | 7.62% (inactive) | 86.8% | 94.5% | -2.8% (inactive) | 0.65% (inactive)
10 | COCC(=O)N(Cc1ccc(OC)cc1)Cc1nc2ccccc2c(=O)[nH]1 | 126% | 108% (inactive) | 126% (inactive) | 83.6% (inactive) | 86.2% (inactive) | -13.9% (inactive) | 100% | 86.2% | -5.66% (inactive) | 5% (inactive)
11 | CCOC(=O)C(CC)Sc1nc2c(c(=O)[nH]c(=O)n2C)n1C/C=C(/C)Cl (stereo not given) | 97.5% | 83% (inactive) | 97.5% (inactive) | 89.9% (inactive) | 84.9% (inactive) | 20.7% (inactive) | 64.2% | 84.9% | -6.27% (inactive) | 3.93% (inactive)
12 | COc1ccc(OC)c(S(=O)(=O)Nc2ccc(C(N)=O)cc2)c1 | 98.5% | 91% (inactive) | 98.5% (inactive) | 110% (inactive) | 94% (inactive) | 5.67% (inactive) | 88.4% | 94% | -4.61% (inactive) | -2.3% (inactive)
13 | COc1ccc(CC(=O)OCc2nnc(C3COc4ccccc4O3)o2)cc1OC (stereo not given) | 116% | 104% (inactive) | 116% (inactive) | 91.3% (inactive) | 104% (inactive) | 19.8% (inactive) | 83.7% | 104% | -2% (inactive) | -1.64% (inactive)
14 | COc1ccc(C(=O)Cn2c(N3CCCCC3)nc3c2c(=O)n(C)c(=O)n3C)cc1OC | 94% | 98.5% (inactive) | 94% (inactive) | 83.9% (inactive) | 92.7% (inactive) | -6.42% (inactive) | 99.1% | 92.7% | 1.18% (inactive) | -1.48% (inactive)
15 | CC(C)=CCCC(C)NC(=O)NC1CCCCC1 (stereo not given) | 91% | 94% (inactive) | 91% (inactive) | 106% (inactive) | 107% (inactive) | 18% (inactive) | 88.6% | 107% | -5.33% (inactive) | 2.74% (inactive)
16 | O=C(O)CCCC(=O)Nc1nc(-c2ccc(F)cc2)cs1 | 97.5% | 75.5% (inactive) | 97.5% (inactive) | 83.3% (inactive) | 96.5% (inactive) | 4.08% (inactive) | 92.4% | 96.5% | -3.95% (inactive) | -4.5% (inactive)
17 | CCN1C(=O)N(CC)C2C1N(C(C)=O)C(=O)N2C(C)=O (stereo not given) | 107% | 102% (inactive) | 107% (inactive) | 104% (inactive) | 94.8% (inactive) | 11.9% (inactive) | 83% | 94.8% | -5.66% (inactive) | -2.18% (inactive)
18 | COc1nc(N2CCOCC2)nc(-n2cccc2)n1 | 94.5% | 86.5% (inactive) | 94.5% (inactive) | 90.6% (inactive) | 87.4% (inactive) | 13.8% (inactive) | 73.6% | 87.4% | -4.08% (inactive) | -5.09% (inactive)
19 | CCCC(c1nnnn1Cc1ccc(OC)cc1)N1CCN(c2ccccc2OC)CC1 (stereo not given) | 103% | 112% (inactive) | 103% (inactive) | 92.4% (inactive) | 90% (inactive) | -5.73% (inactive) | 95.7% | 90% | -2.47% (inactive) | -2.3% (inactive)
20 | O=C(CSc1nc2ccccc2o1)Nc1ccccc1 | 107% | 124% (inactive) | 107% (inactive) | 105% (inactive) | 79% (inactive) | -11.4% (inactive) | 90.4% | 79% | -0.9% (inactive) | -4.83% (inactive)
21 | Cn1c2ccccc2c2ncn(CCCN3CCOCC3)c(=O)c21 | 89% | 93% (inactive) | 89% (inactive) | 101% (inactive) | 94.6% (inactive) | 1.77% (inactive) | 92.9% | 94.6% | -7.6% (inactive) | -7.94% (inactive)
22 | COc1ccc(Nc2nc(OC)nc(N3CCN(c4ccc(OC)cc4)CC3)n2)cc1 | 123% | 98% (inactive) | 123% (inactive) | 66.7% (inactive) | 71.3% (inactive) | -5.71% (inactive) | 77% | 71.3% | -6.27% (inactive) | -3.06% (inactive)
23 | Cc1ccc(S(=O)(=O)C2(C(=O)NC3CCCC3)CC2)cc1 | 148% | 87.5% (inactive) | 148% (inactive) | 104% (inactive) | 97.1% (inactive) | 9.32% (inactive) | 87.8% | 97.1% | -2.34% (inactive) | -2.22% (inactive)
24 | Cc1nc2ncnn2c(Nc2ccc3c(c2)OCCO3)c1C | 91% | 110% (inactive) | 91% (inactive) | 106% (inactive) | 73.7% (inactive) | -23.6% (inactive) | 97.3% | 73.7% | 2.8% (inactive) | 26.1% (inactive)
25 | NC(=O)c1nsnc1-c1ccccc1O | 105% | 124% (inactive) | 105% (inactive) | 99.9% (inactive) | 90.2% (inactive) | -6.96% (inactive) | 97.2% | 90.2% | 2.24% (inactive) | 16.8% (inactive)
26 | COc1ccccc1C1CC(c2ccc(C)cc2)Nc2ncnn21 (stereo not given) | 107% | 116% (inactive) | 107% (inactive) | 108% (inactive) | 102% (inactive) | -16% (inactive) | 118% | 102% | 4.67% (inactive) | -3.17% (inactive)
27 | COCCn1c(-c2ccc(OC)c(OC)c2)nc2ccccc21 | 93% | 108% (inactive) | 93% (inactive) | 105% (inactive) | 95.8% (inactive) | 4.81% (inactive) | 91% | 95.8% | -4.67% (inactive) | -5.81% (inactive)
28 | O=C(NCCO)c1scc2c1OCCO2 | 104% | 92% (inactive) | 104% (inactive) | 91.8% (inactive) | 93.6% (inactive) | -7.95% (inactive) | 102% | 93.6% | -5.73% (inactive) | -1.8% (inactive)
